This note sets out measurements from ChEMBL document CHEMBL1777808, “Preparation and pharmacological evaluation of a novel series of 2-(phenylthio)benzo[b]thiophenes as selective MT2 receptor ligands” (Eur J Med Chem, 2011).

In experiment [1] the target is T1, Melatonin receptor type 1B (Homo sapiens, UniProt P49286).
T1 sequence (P49286 whole entry): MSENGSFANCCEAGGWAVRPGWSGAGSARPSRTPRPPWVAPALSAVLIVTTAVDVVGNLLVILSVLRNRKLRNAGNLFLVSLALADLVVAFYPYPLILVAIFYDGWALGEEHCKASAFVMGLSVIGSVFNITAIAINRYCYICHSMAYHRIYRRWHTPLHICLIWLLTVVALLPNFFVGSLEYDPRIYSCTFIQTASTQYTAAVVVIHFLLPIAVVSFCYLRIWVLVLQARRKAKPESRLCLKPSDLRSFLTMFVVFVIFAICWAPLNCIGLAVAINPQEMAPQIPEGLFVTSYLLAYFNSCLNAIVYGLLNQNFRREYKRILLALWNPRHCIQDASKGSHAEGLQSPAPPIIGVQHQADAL
Put plainly: Displacement of 2-[125I]iodomelatonin from human MT2 receptor expressed in CHO cells. The format is cell-based.

The target of experiment [2] is T2, Melatonin receptor type 1A (Homo sapiens, UniProt P48039). The experiment can be described thus: Displacement of 2-[125I]iodomelatonin from human MT1 receptor expressed in CHO cells. The class given is cell-based.
T2 sequence (P48039 whole entry): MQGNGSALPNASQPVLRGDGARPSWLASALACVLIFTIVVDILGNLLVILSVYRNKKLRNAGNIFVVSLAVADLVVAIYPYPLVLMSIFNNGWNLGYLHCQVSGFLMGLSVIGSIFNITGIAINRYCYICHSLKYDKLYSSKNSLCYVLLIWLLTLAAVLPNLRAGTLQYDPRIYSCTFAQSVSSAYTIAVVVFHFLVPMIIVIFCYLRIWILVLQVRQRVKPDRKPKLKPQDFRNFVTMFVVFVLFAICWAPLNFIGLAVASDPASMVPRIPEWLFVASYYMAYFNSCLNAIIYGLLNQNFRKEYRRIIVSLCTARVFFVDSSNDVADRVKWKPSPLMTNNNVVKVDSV
Experiment [3] is filed under the species Homo sapiens. The experiment can be described thus: Selectivity ratio of Ki for human MT1 receptor to Ki for human MT2 receptor. In a few lines: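 Ki values from competition binding on membranes of stably transfected CHO cells (human MT1 or MT2). Ratio is MT1 Ki over MT2 Ki.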
For experiment [4], the target named is T3, Melatonin receptor type 1B (Homo sapiens) (UniProt P49286).
T3 sequence (whole entry): T1 sequence (P49286 whole entry)
The experiment can be described thus: Agonist activity at human MT2 receptor expressed in CHO cells by [35S]GTPgamma binding assay relative to melatonin. The format is functional, cell-based.

Experiment [5] deals with T1, Melatonin receptor type 1B. Put plainly: Agonist activity at human MT2 receptor expressed in CHO cells by [35S]GTPgamma binding assay. The class given is functional, cell-based.
Experiment [6] deals with T2, Melatonin receptor type 1A. The experiment can be described thus: Agonist activity at human MT1 receptor expressed in CHO cells by [35S]GTPgamma binding assay. The class given is functional, cell-based.
For experiment [7], the target named is T2, Melatonin receptor type 1A. The experiment can be described thus: Agonist activity at human MT1 receptor expressed in CHO cells by [35S]GTPgamma binding assay relative to melatonin. The format is functional, cell-based.
Experiment [8] addresses T3, Melatonin receptor type 1B (Homo sapiens). Put plainly: Antagonist activity at human MT2 receptor expressed in CHO cells assessed as inhibition of melatonin-induced [35S]GTPgamma binding. The class given is functional, cell-based. In a few lines: (§1)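 Then 0.2 nM [35S]GTPγS added, 1 h at room temperature in HEPES pH 7.4/NaCl/MgCl2/GDP/saponin buffer. Filtration, three ice-cold washes.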

Experiment [9] has as its target T2, Melatonin receptor type 1A. Put plainly: Antagonist activity at human MT1 receptor expressed in CHO cells assessed as inhibition of melatonin-induced [35S]GTPgamma binding. The format is functional, cell-based. In a few lines: as §1

In the case of `O=C(CCCCl)NCCc1c(Sc2ccc(F)cc2)sc2ccc(F)cc12`, the Ki in experiment [1] worked out at 24.8 nM; in [2], 2860 nM. Moreover, the Ratio Ki in experiment [3] was 115.

For the molecule `O=C(NCCc1c(Sc2ccc(F)cc2)sc2ccc(F)cc12)C1CCC1`, the results for the inhibitory constant (Ki) in experiment [1] and in experiment [2] were 194 nM and 915 nM, respectively. Moreover, in [3], the Ratio Ki came to 4.7.

As for `C=CCC(=O)NCCc1c(Sc2ccc(F)cc2)sc2ccc(F)cc12`, the Emax in [4] came out at 52.4%; in experiment [7] it was 45%. The Ki in [1] amounted to 0.24 nM; in [2], 52.8 nM. The Ratio Ki in experiment [3] is 220. The EC50 amounted to 2.15 nM in experiment [5] and 188 nM in experiment [6].

As for `CCC(=O)NCCc1c(Sc2ccc(F)cc2)sc2ccc(F)cc12`, the Imax was determined as 92% in [8] and 115% in [9]. Also, the Kb came out at 0.67 nM in experiment [8] and 42 nM in experiment [9]. Also, the Ki in experiment [1] turned out to be 4.4 nM; in experiment [2], 226 nM. In addition, the Ratio Ki in experiment [3] was 51.4. In addition, the EC50 in [5] and in [6] was over 10000 nM each time.

For `C=CC(=O)NCCc1c(Sc2ccc(F)cc2)sc2ccc(F)cc12`, the Ki in [1] is 10.7 nM; in [2], 236 nM. For the same molecule, the Ratio Ki in [3] turned out to be 22.

As to `CC(=O)NCCc1c(Sc2ccc(F)cc2)sc2ccc(F)cc12`, the Emax was found to be 42% in experiment [4] and 33% in experiment [7]. The Ki in [1] amounted to 0.87 nM; in [2] it was 57 nM. Further, in [3], the Ratio Ki came to 65.5. Moreover, the results for the EC50 in experiment [5] and in experiment [6] were 0.64 nM and 202 nM, respectively.

Turning to `O=C(CBr)NCCc1c(Sc2ccc(F)cc2)sc2ccc(F)cc12`, the Emax in [4] worked out at 47%. The Ki in experiment [1] was 5.21 nM; in experiment [2] it was 22.1 nM. For the same molecule, the Ratio Ki in experiment [3] worked out at 4.2. In addition, the EC50 in [5] is 7.27 nM; in experiment [6], over 10000 nM.

For `CC(=O)NCCc1csc2ccc(F)cc12`, the Emax in experiment [4] is 61%; in experiment [7], 87%. Also, the Kb was over 10000 nM in [8] and 62.8 nM in experiment [9]. In addition, the Ki in experiment [1] came out at 4.87 nM; in [2], 24.6 nM. For the same molecule, in experiment [3], the Ratio Ki amounted to 5. Further, the EC50 in experiment [5] turned out to be 0.68 nM; in experiment [6] it was 23.8 nM.
